# Rows were chosen to be rich in hits. Some 2.3% of all compounds tested hit in one or more screens of this group.
# TRPC6 inh = blocks the mouse TRPC6 cation channel. 310,000 tested, 1.1% active. AID 2553. Q61143. B-score at 10 µM. HEK293-TRPC6, membrane potential dye, ACh-evoked depolarization; active compounds read low;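 active = B-score under library mean minus 3 SD, initial fluorescence not abnormally high, positive integrated signal ratio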;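 note: B-score derived from integrated fluorescence ratio over the kinetic read; more negative B-score means stronger inhibition of depolarization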
# TRPC4 act = TRPC4 (mouse) channel activation; Q9QUQ5; 310,000 tested, 0.49% active; B-score at 10 µM; HEK293 TRPC4beta/mu-opioid, Fluo4 calcium fluorescence; active compounds read high;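 active = B-score above 5 SD of library B-scores, and initial fluorescence ratio not above library mean plus 5 SD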;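 note: positive B-score marks a calcium rise read as TRPC4 activation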
# Target sequence (Q9QUQ5 whole entry, looked up): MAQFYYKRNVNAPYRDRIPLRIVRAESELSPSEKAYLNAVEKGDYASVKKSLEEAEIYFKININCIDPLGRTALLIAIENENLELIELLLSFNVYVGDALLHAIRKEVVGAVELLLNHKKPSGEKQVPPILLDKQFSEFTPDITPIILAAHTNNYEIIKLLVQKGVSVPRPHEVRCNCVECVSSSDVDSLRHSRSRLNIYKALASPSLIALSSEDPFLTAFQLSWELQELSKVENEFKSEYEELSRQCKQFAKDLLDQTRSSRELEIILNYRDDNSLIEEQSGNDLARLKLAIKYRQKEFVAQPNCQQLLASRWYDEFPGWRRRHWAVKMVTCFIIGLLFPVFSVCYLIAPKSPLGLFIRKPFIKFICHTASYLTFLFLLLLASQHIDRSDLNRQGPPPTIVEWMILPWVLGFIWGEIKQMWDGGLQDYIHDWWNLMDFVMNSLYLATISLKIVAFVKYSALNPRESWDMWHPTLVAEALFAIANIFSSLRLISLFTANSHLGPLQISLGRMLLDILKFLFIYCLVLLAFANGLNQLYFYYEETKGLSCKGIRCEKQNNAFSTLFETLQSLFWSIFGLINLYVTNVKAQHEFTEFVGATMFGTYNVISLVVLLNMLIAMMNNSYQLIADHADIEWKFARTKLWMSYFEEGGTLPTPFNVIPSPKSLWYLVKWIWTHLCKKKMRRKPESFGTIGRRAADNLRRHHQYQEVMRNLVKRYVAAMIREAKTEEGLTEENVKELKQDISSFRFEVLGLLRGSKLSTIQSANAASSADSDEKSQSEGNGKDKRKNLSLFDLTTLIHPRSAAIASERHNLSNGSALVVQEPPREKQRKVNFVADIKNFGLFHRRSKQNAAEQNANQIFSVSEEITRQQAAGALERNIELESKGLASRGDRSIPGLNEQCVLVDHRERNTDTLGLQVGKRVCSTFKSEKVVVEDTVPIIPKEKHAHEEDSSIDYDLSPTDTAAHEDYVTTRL
#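 Material: TRPC4beta and mu-opioid receptor HEK293 stable cells | Incubation: 45 min room-temperature Fluo4 loading, 110 s read | Detection: Kinetic Fluo4 calcium fluorescence | Measure: Integrated baseline-normalised fluorescence ratio, converted to per-well B score | Benchmarks: Low control buffer alone, high control maximal DAMGO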
# TRPC4 inh = inhibitors of mouse TRPC4 channel; HEK293 TRPC4beta/mu-opioid, DAMGO-evoked Fluo4 calcium flux; active compounds read low; 300,000 tested, 0.39% active; B-score at 10 µM; Q9QUQ5; AID 2247;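 active = B-score over 3 SD under the library average, no early fluorescence shift, positive overall ratio signal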
#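 System: stable TRPC4beta/mu-opioid receptor HEK293 cells; Dosing: single-point compound dosing; Measured by: Fluo4 Ca2+ flux fluorescence; Read-out basis: per-well B score of integrated baseline-normalized Fluo4 ratio.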
# TRPC4 PAM = allosterically enhances the mouse TRPC4 cation channel; Q9QUQ5; 310,000 tested, 0.42% active; AID 2227; HEK293 TRPC4beta/mu-opioid, DAMGO EC20, Fluo-4 Ca2+ flux; active compounds read high; B-score at 10 µM;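 active = B-score of calcium response area above 5 SD of library B-scores, with initial fluorescence ratio within 5 SD of library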;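 note: B-score of integrated fluorescence ratio over time as area under calcium response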
# TRPC6 activator = activators of mouse TRPC6 channel; HEK293-TRPC6 membrane potential dye fluorescence; active compounds read high; B-score at 10 µM; 310,000 tested, 0.13% active; AID 2550;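 active = B-score of the integrated fluorescence ratio above library mean plus 3 SD, and starting fluorescence ratio within library mean plus 5 SD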;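 note: higher score means more depolarization so channel activation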
# HEK293 TRPC6 ctr = checks TRPC6 modulator effects in parental HEK293 cells; shares compounds with TRPC6 inh; membrane potential dye fluorescence; membrane potential signal change, % at 10 µM; 2,400 tested, 51% active; AID 488924;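 active = membrane potential signal moves up or down beyond 5 SD from buffer-only wells, on both duplicate plates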
# HEK293 MPD ctr 2 = second check of TRPC6 modulator effects in parental HEK293 cells; shares compounds with TRPC6 inh; membrane potential dye fluorescence; after compound, maximal acetylcholine stimulation; inhibition, % at 10 µM; 2,400 tested, 14% active; AID 488926;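 active = membrane potential signal drops by more than 5 SD from the mean control signal, in both duplicate plates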;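 note: plate controls were acetylcholine ECmax control wells for no effect and buffer only wells for full effect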
# TRPC4 ctr mod = mouse TRPC4 off-target activity of TRPC6 modulators | shares compounds with TRPC6 inh | HEK293 TRPC4/mu-opioid, membrane potential fluorescence | percent change from control (negative = decrease, positive = increase), % at 10 µM | 2,400 tested, 69% active | AID 488927;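 active = membrane potential signal moved up or down beyond 5 SD of buffer control wells, in both duplicate plates, actives on both sides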;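 note: plate controls were assay buffer wells for no effect and DAMGO maximal-effect wells for full effect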
# TRPC4 ctr inh 2 = second selectivity test of TRPC6 modulators against mouse TRPC4. shares compounds with TRPC6 inh. HEK293 TRPC4/mu-opioid, membrane potential dye fluorescence; stimulated with maximal-effect DAMGO. inhibition, % at 10 µM. 2,400 tested, 55% active. AID 488928;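 active = drop in membrane potential signal beyond 5 SD of the control wells in both duplicate plates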;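 note: TRPC4 counter screen for TRPC6 hits run under conditions tuned for TRPC6 not TRPC4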
# TRPC6 inh conf = confirmation of mouse TRPC6 inhibitors; shares compounds with TRPC6 inh; inhibition, % at 10 µM; HEK293-TRPC6, membrane potential dye, ACh-evoked depolarization; 3,300 tested, 43% active;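 active = fluorescence ratio falls more than 5 SD below the full-stimulation control mean, in both duplicate runs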;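 note: integrated fluorescence ratio of peak minus minimum over baseline after agonist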
# TRPC6 act confirm = mouse TRPC6 activator confirmation; activation, % at 10 µM; AID 488961; shares compounds with TRPC6 inh; HEK293-TRPC6 membrane potential dye fluorescence, FDSS; 2,800 tested, 11% active;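 active = ratio signal rise beyond 5 SD above unstimulated control wells' mean, seen in both duplicate runs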;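 note: plate controls were buffer EC0 wells for no effect and acetylcholine ECmax response for full effect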
# * = called active by the depositor; i = inactive; . = no result shown.
SMILES,TRPC6 inh,TRPC4 act,TRPC4 inh,TRPC4 PAM,TRPC6 activator,HEK293 TRPC6 ctr,HEK293 MPD ctr 2,TRPC4 ctr mod,TRPC4 ctr inh 2,TRPC6 inh conf,TRPC6 act confirm
COc1ccccc1/C=C/CN1CCC(Oc2ccc(C(=O)N3CCCCC3)cc2)CC1,-5.76*,i,i,i,i,240.0%*,i,21.5%*,79.5%*,51.0%*,.
CCOC(=O)c1cnc2ccc(OCC)cc2c1NCCN1CCOCC1,-5.2*,i,i,i,i,i,i,i,41.0%*,i,i
C=CCOc1ccc(/C=C2/C(=N)N3N=C(CC(=O)N4CCCC4)SC3=NC2=O)cc1OC,i,i,i,i,i,.,.,.,.,.,.
COC(=O)c1ccc(N2CCc3ccccc32)c([N+](=O)[O-])c1,-5.3*,i,i,i,i,i,i,-16.5%*,40.5%*,i,i
CS(=O)(=O)N(CC(=O)N1CCc2ccccc2C1)Cc1ccccc1,-6.53*,i,i,i,i,i,i,12.0%*,i,i,.
COc1ccc(NC(=O)Nc2nc(C)cc(C)n2)c(OC)c1,-5.37*,i,i,i,i,-75.0%*,i,-15.0%*,i,i,i
CCC(C(=O)NC1CCCCCC1)c1ccccc1 (centres undefined),i,i,i,i,i,.,.,.,.,.,.
COc1ccc(S(=O)(=O)NC(C)C(=O)Nc2ccc3c(c2)OCO3)cc1OC (centres undefined),i,i,i,i,i,.,.,.,.,.,.
COc1ccccc1C(CNC(=O)CSc1ccc2ccccc2c1)N(C)C (centres undefined),i,i,i,i,i,.,.,.,.,.,.
CCN(c1ccccc1)S(=O)(=O)c1ccc2c(c1)N(C(C)=O)CCS2,i,i,i,i,i,.,.,.,.,.,.
COc1ccc(NC(=S)N(CCCN2CCN(C)CC2)Cc2cccs2)cc1,i,i,i,i,i,.,.,.,.,.,.
CCOC(=O)CCn1nc(-c2ccc(C)cc2)c2ccccc2c1=O,-5.55*,i,i,i,i,179.5%*,i,41.5%*,i,53.5%*,.
Cc1cc(NCc2ccccc2)c2ccccc2n1,i,i,i,i,i,.,.,.,.,.,.
CC[n+]1c(/C=C/Nc2ccccc2)oc2ccccc21,-7.33*,i,i,i,i,-169.0%*,76.0%*,-44.0%*,81.5%*,69.0%*,i
O=C(NCC(=O)N(c1ccc(F)cc1)C(C(=O)NC1CCCC1)c1ccncc1)c1ccco1 (centres undefined),i,i,i,i,i,.,.,.,.,.,.
Cc1csc(=O)n1CCC(=O)OCC(=O)NCc1ccc(F)cc1,i,i,i,i,i,.,.,.,.,.,.

# From PubChem BioAssay
